Among the data in ChEMBL document CHEMBL1127795, “Small-molecule immunostimulants. Synthesis and activity of 7,8-disubstituted guanosines and structurally related compounds” (1994) are EC50 and Max response values, retold here.

For experiment [1], the species on record is Mus musculus. The experiment is described as follows: Ability to act as B-cell mitogens. It is filed as functional. The following applies: read-out: ED50 (the source's name). The method, boiled down:
(§1)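 CBA/CaJ mouse spleen cells (1 × 10⁵/0.2 mL) exposed to graded compound concentrations, dissolved in water or DMSO and diluted in medium, for 24 h. [³H]thymidine then added for a further 24 h; incorporation by scintillation counting. ED50 and maximal response expressed relative to a concurrently run standard (loxoribine in most cases).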

The species named for experiment [2] is Mus musculus. The experiment in a line: Percent of maximum response was tested for its ability to act as B-cell mitogens (mitogenicity). It is filed as functional. The essentials:
as §1

The species named for experiment [3] is Mus musculus. The experiment is described as follows: Percent of maximum response was tested to augment the antibody response of B cells to sheep red blood cell challenge. It is filed as functional. The method, boiled down: (§2)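 CBA/CaJ spleen cells depleted of T cells with anti-T cell monoclonal antibody (1:1000, 30 min, 4 °C) then complement (37 °C, 45 min). Cultured ± 0.1% SRBC antigen in serum-containing medium with compound from zero to 10⁻³ M for 4 d. Plaque-forming cells counted in agarose with guinea pig complement. ED50 and maximal response relative to a concurrent standard.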

Experiment [4] is filed under the species Mus musculus. The experiment in a line: Augment antibody response of B cells to sheep red blood cell (SRBC) challenge (adjuvanticity). It is filed as functional. The following applies: read-out: ED50 (the source's name). The method, boiled down: as §2
Experiment [5] has as its system YAC-1. The experiment is described as follows: Stimulation of natural killer (NK) response in Yac-1 cell line (mouse, lymphoma). It is filed as functional. The settings on record: read-out: ED50 (the source's name).
Experiment [6] has as its system YAC-1. The experiment is described as follows: Percent of maximum response was tested for its ability to stimulate the natural killer response in murine in vitro cell assays. It is filed as functional, Mus musculus.

With `C=CCn1c(=S)n(C2OC(COC(C)=O)[C@H]3OC(C)(C)O[C@@H]23)c2nc(N)nc(O)c21` (stereo partly specified), the figures for the EC50 in the experiment filed under Mus musculus [1], in the experiment filed under Mus musculus [4] and in the experiment with YAC-1 [5] were 50 µM, 50 µM and 30 µM, respectively. Also, the results for the Max response in the experiment filed under Mus musculus [2], in the experiment filed under Mus musculus [3] and in the experiment with YAC-1 [6] were 20%, 141% and 30%, respectively.
`NCC(O)Cn1c(=O)n(C2OC(CO)[C@@H](O)[C@H]2O)c2nc(N)nc(O)c21` (stereo partly specified) came in with a Max response in the experiment filed under Mus musculus [3] of 110%. Further, the EC50 in the experiment listed under Mus musculus [4] is 28 µM.
For `CN(C)CCCn1c(=O)n(C2OC(CO)[C@@H](O)[C@H]2O)c2nc(N)nc(O)c21` (stereo partly specified), the EC50 in the experiment filed under Mus musculus [1] is 820 µM; in the experiment listed under Mus musculus [4], 194 µM. For the same compound, the Max response in the experiment filed under Mus musculus [2] came out at 63%; in the experiment listed under Mus musculus [3] it was 83%.
For the compound `C=CCn1c(=S)n([C@@H]2O[C@H](CO)[C@H]3OC(C)(C)O[C@H]32)c2nc(N)nc(O)c21`, the EC50 in the experiment listed under Mus musculus [1] worked out at 45 µM; in the experiment listed under Mus musculus [4] it was 55 µM; in the experiment on YAC-1 [5], 40 µM. Also, the Max response was 9% in the experiment listed under Mus musculus [2], 89% in the experiment listed under Mus musculus [3] and 30% in the experiment on YAC-1 [6].
Consider `Nc1nc(O)c2c(n1)n(C1OC(CO)[C@@H](O)[C@H]1O)c(=O)n2Cc1ccccc1` (stereo partly specified), for which the Max response in the experiment listed under Mus musculus [3] was 110%. Besides, in the experiment filed under Mus musculus [4], the EC50 stood at 6 µM.
As to `NC(=O)Cn1c(=O)n(C2OC(CO)[C@@H](O)[C@H]2O)c2nc(N)nc(O)c21` (stereo partly specified), the EC50 was found to be 117 µM in the experiment filed under Mus musculus [1], 190 µM in the experiment filed under Mus musculus [4] and 90 µM in the experiment with YAC-1 [5]. The Max response in the experiment listed under Mus musculus [2] came out at 72%; in the experiment listed under Mus musculus [3] it was 32%; in the experiment on YAC-1 [6] it was 42%.
In the case of `C=CCn1c(=O)n(CCCCCCCC)c2nc(N)nc(O)c21`, the Max response in the experiment listed under Mus musculus [3] was 130%. In addition, the EC50 in the experiment filed under Mus musculus [4] was found to be 37 µM.
Turning to `C=CCn1c(=O)n(C2CN(C(c3ccccc3)c3ccccc3)CC(CO)O2)c2nc(N)nc(O)c21` (stereo unspecified), the EC50 with YAC-1 [5] worked out at 12 µM. The compound also registered a Max response with YAC-1 [6] of 46%.
In the case of `COc1ccc(Cn2c(=O)n(C3OC(CO)[C@@H](O)[C@H]3O)c3nc(N)nc(O)c32)cc1` (stereo partly specified), the EC50 in the experiment filed under Mus musculus [1] worked out at 2400 µM; in the experiment filed under Mus musculus [4] it was 135 µM. The Max response in the experiment listed under Mus musculus [2] is on record as 14%; in the experiment filed under Mus musculus [3], 44%.
With `Nc1nc(O)c2c(n1)n(C1OC(CO)[C@@H](O)[C@H]1O)c(=O)n2C/C=C/c1ccccc1` (stereo partly specified), the results for the EC50 in the experiment listed under Mus musculus [1] and in the experiment listed under Mus musculus [4] were 4500 µM and 103 µM, respectively. Besides, the Max response in the experiment filed under Mus musculus [2] stood at 5%; in the experiment listed under Mus musculus [3], 73%.
For the compound `C=CCn1c(=S)n(C2OC(CO)[C@@H](O)[C@H]2O)c2nc(N)nc(O)c21` (stereo partly specified), the EC50 in the experiment listed under Mus musculus [1] was 20 µM; in the experiment listed under Mus musculus [4] it was 1 µM. In addition, the figures for the Max response in the experiment listed under Mus musculus [2] and in the experiment filed under Mus musculus [3] were 151% and 100%, respectively.
Consider `C=CCSc1nc2c(O)nc(N)nc2n1C1OC(CO)[C@@H](O)[C@H]1O` (stereo partly specified), for which the values for the EC50 in the experiment filed under Mus musculus [1] and in the experiment filed under Mus musculus [4] were 485 µM and 107 µM, respectively. Moreover, the Max response in the experiment listed under Mus musculus [2] was 57%; in the experiment filed under Mus musculus [3], 107%.
Compound `C=CCn1c(=O)n(Cc2ccccc2)c2nc(N)nc(O)c21` returned a Max response in the experiment listed under Mus musculus [3] of 25%. Besides, the EC50 in the experiment listed under Mus musculus [4] turned out to be 5 µM.
For `Nc1nc(O)c2c(n1)n(C1OC(CO)[C@@H](O)[C@H]1O)c(=O)n2Cc1ccc(Cl)cc1` (stereo partly specified), the Max response in the experiment filed under Mus musculus [3] is listed as 15%; in the experiment on YAC-1 [6], 27%. Also, the EC50 in the experiment filed under Mus musculus [4] is 14 µM; in the experiment with YAC-1 [5], 180 µM.
Turning to `Nc1nc(O)c2c(n1)n(C1OC(CO)[C@@H](O)[C@H]1O)c(=O)n2CCCl` (stereo partly specified), the Max response came out at 101% in the experiment listed under Mus musculus [3] and 83% in the experiment with YAC-1 [6]. Also, the EC50 in the experiment listed under Mus musculus [4] was 4 µM; with YAC-1 [5], 19 µM.
Take `CCCCCCn1c(=O)n(C2OC(CO)[C@@H](O)[C@H]2O)c2nc(N)nc(O)c21` (stereo partly specified): the EC50 in the experiment filed under Mus musculus [1] was 600 µM. The Max response in the experiment filed under Mus musculus [2] turned out to be 11%.
Turning to `C=CCn1c(=O)n([C@@H]2O[C@H](CO)[C@H]3OC(CCC)(CCC)O[C@H]32)c2nc(N)nc(O)c21`, the Max response in the experiment filed under Mus musculus [2] is listed as 38%; in the experiment filed under Mus musculus [3], 123%; in the experiment with YAC-1 [6], 56%. Also, the EC50 is 4 µM in the experiment listed under Mus musculus [4] and 11 µM in the experiment with YAC-1 [5].
`CCCCn1c(=O)n(C2OC(CO)[C@@H](O)[C@H]2O)c2nc(N)nc(O)c21` (stereo partly specified): the EC50 came to 100 µM in the experiment filed under Mus musculus [1] and 11 µM in the experiment listed under Mus musculus [4]. Further, the Max response in the experiment filed under Mus musculus [2] turned out to be 70%; in the experiment listed under Mus musculus [3], 86%.
For `Cn1c(=O)n(C2OC(CI)[C@@H](O)[C@H]2O)c2nc(N)nc(O)c21` (stereo partly specified), in the experiment filed under Mus musculus [1], the EC50 was determined as 52 µM. Besides, the Max response was 4% in the experiment filed under Mus musculus [2] and 32% in the experiment listed under Mus musculus [3].
`C=CCn1c(=O)n(CCC(COCc2ccccc2)COCc2ccccc2)c2nc(N)nc(O)c21` returned a Max response in the experiment listed under Mus musculus [3] of 68%. Moreover, the EC50 in the experiment listed under Mus musculus [4] was 7 µM.
As to `Nc1nc(O)c2nc(S)n([C@@H]3O[C@H](CO)[C@@H](O)[C@H]3O)c2n1`, the EC50 in the experiment listed under Mus musculus [1] worked out at 532 µM; in the experiment filed under Mus musculus [4], 50 µM. Also, the Max response in the experiment filed under Mus musculus [2] and in the experiment filed under Mus musculus [3] was 100% in each case.
As to `CC1(C)O[C@@H]2[C@H](O1)[C@@H](CO)O[C@H]2n1c(=O)n(C/C=C/c2ccccc2)c2c(O)nc(N)nc21`, the figures for the Max response in the experiment listed under Mus musculus [2] and in the experiment filed under Mus musculus [3] were 10% and 16%, respectively.
In the case of `Nc1nc(O)c2c(n1)n(C1OC(CO)[C@@H](O)[C@H]1O)c(=O)n2CC(O)CO` (stereo partly specified), in the experiment filed under Mus musculus [3], the Max response is on record as 136%. Moreover, the EC50 in the experiment filed under Mus musculus [4] came out at 45 µM.
Regarding `CCn1c(=O)n(C2OC(CO)[C@@H](O)[C@H]2O)c2nc(N)nc(O)c21` (stereo partly specified), the Max response in the experiment filed under Mus musculus [2] and in the experiment listed under Mus musculus [3] was 82% in each case. The EC50 in the experiment filed under Mus musculus [4] came to 15 µM.
For `Cn1c(=O)n([C@@H]2O[C@H](CO)[C@H]3OC(C)(C)O[C@H]32)c2nc(N)nc(O)c21`, the Max response in the experiment filed under Mus musculus [2] was 17%; in the experiment listed under Mus musculus [3], 193%. In the experiment listed under Mus musculus [4], the EC50 was 168 µM.
In the case of `COc1ccc(CCNCC(O)Cn2c(=O)n(C3OC(CO)[C@@H](O)[C@H]3O)c3nc(N)nc(O)c32)cc1OC` (stereo partly specified), the Max response in the experiment listed under Mus musculus [3] was determined as 3%.
`[N-]=[N+]=NCC(O)Cn1c(=O)n(C2OC(CO)[C@@H](O)[C@H]2O)c2nc(N)nc(O)c21` (stereo partly specified) had a Max response in the experiment listed under Mus musculus [3] of 91%. Also, the EC50 in the experiment listed under Mus musculus [4] is 39 µM.
In turn, `Nc1nc(O)c2c(n1)n(C1OC(CO)[C@@H](O)[C@H]1O)c(=O)n2CC(O)CSc1ccccc1` (stereo partly specified) showed a Max response in the experiment listed under Mus musculus [3] of 12%. For the same compound, the EC50 in the experiment filed under Mus musculus [4] came out at 142 µM.
In the same order, the values of `C=CCn1/c(=N\C#N)n([C@H]2OC(CO)[C@@H](O)[C@H]2O)c2nc(N)nc(O)c21` (stereo partly specified) are 85% and 156 µM.
In the case of `C=CCn1c(=S)n(C2OC(COC(C)=O)[C@@H](OC(C)=O)[C@H]2OC(C)=O)c2nc(N)nc(O)c21` (stereo partly specified), the figures for the EC50 in the experiment filed under Mus musculus [1] and in the experiment filed under Mus musculus [4] were 34 µM and 5 µM, respectively. Further, the Max response in the experiment filed under Mus musculus [2] is on record as 96%; in the experiment filed under Mus musculus [3], 141%.
Turning to `C=CCn1c(=[Se])n(C2OC(CO)[C@@H](O)[C@H]2O)c2nc(N)nc(O)c21` (stereo partly specified), the results for the EC50 in the experiment listed under Mus musculus [1] and in the experiment listed under Mus musculus [4] were 118 µM and 15 µM, respectively. The Max response in the experiment listed under Mus musculus [2] was found to be 107%; in the experiment listed under Mus musculus [3], 70%.
`CCOC(=O)Cn1c(=O)n(C2OC(CO)[C@@H](O)[C@H]2O)c2nc(N)nc(O)c21` (stereo partly specified): the EC50 in the experiment listed under Mus musculus [1] is 630 µM; in the experiment filed under Mus musculus [4], 48 µM. Further, the Max response is 58% in the experiment listed under Mus musculus [2] and 86% in the experiment listed under Mus musculus [3].
With `Nc1nc(O)c2c(n1)n(C1OC(CO)[C@@H](O)[C@H]1O)c(=O)n2CC(O)CN1CCN(c2ccc(F)cc2)CC1` (stereo partly specified), the Max response in the experiment filed under Mus musculus [3] is listed as 16%.
